For series [1], the target named is T1, ATP-dependent translocase ABCB1 (Homo sapiens, UniProt P08183). Put plainly: Inhibition of MDR1 (unknown origin) expressed in MDCK cells assessed as decrease in calcein-AM transport after 30 mins by fluorescence assay. The format is cell-based. A digest of the protocol: (§1)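 MDCK-MDR1 or MDCK-MRP1 cells (50,000/well) grown to confluence overnight. Compounds in medium preincubated 30 min at 37 °C, then calcein-AM (2.5 μM final, in PBS) added for 30 min. Three ice-cold PBS washes; fluorescence read at ex 485/em 535 nm. Increase over untreated basal fluorescence fitted against log[dose] for EC50. Mean of three independent experiments, duplicate samples.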

A further series deals with P-gp (ABCB1) (Homo sapiens, UniProt P08183). Put plainly: Substrate activity at p-gp in human Caco2 cells assessed as ratio of apparent permeability across basolateral to apical over apical to basolateral side at 100 uM after 120 mins by UV-Vis spectroscopy. The format is ADME, cell-based. As to conditions: Caco-2. A digest of the protocol:
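Caco-2 monolayers cultured 21 days, with TEER checked before and after the experiment. Compounds at 100 μM in HBSS pH 7.4, applied apical or basolateral, 120 min at 37 °C after 30 min buffer preincubation. Acceptor concentration measured by UV–vis. Papp = [VA/(area×time)]×([drug]acceptor/[drug]initial), area 0.11 cm², 7200 s. Two independent experiments.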
On the technique in general: Caco-2 cells form a polarised layer with tight junctions and transporters.

The target in series [2] is Multidrug resistance-associated protein 1 (Homo sapiens, UniProt P33527). Kind of series: Inhibition of MRP1 (unknown origin) expressed in MDCK cells assessed as decrease in calcein-AM transport at 10^-4 M after 30 mins by fluorescence assay. Format: cell-based. Particulars: 0.5 h, 100 µM. A digest of the protocol:
as §1

The target in series [3] is T1, ATP-dependent translocase ABCB1. Kind of series: Activation of MDR1 (unknown origin) ATPase activity expressed in MDCK cells assessed as decrease in ATP level after 2 hrs by ATPlite assay. The format is cell-based. A digest of the protocol:
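MDCK-MDR1 cells seeded at 2x10⁴/well, grown overnight at 37 °C, 5% CO₂, then exposed to test compounds in complete medium at varying concentrations for 2 h. Cells lysed, luciferase substrate added, 10 min dark adaptation, luminescence read as cellular ATP level. Mean of three independent experiments, duplicate samples.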
On the technique in general: ATP-based viability assays read luminescence as a measure of living cells.

The target of series [4] is T2, Broad substrate specificity ATP-binding cassette transporter ABCG2 (Homo sapiens, UniProt Q9UNQ0).
T2 sequence (Q9UNQ0 whole entry): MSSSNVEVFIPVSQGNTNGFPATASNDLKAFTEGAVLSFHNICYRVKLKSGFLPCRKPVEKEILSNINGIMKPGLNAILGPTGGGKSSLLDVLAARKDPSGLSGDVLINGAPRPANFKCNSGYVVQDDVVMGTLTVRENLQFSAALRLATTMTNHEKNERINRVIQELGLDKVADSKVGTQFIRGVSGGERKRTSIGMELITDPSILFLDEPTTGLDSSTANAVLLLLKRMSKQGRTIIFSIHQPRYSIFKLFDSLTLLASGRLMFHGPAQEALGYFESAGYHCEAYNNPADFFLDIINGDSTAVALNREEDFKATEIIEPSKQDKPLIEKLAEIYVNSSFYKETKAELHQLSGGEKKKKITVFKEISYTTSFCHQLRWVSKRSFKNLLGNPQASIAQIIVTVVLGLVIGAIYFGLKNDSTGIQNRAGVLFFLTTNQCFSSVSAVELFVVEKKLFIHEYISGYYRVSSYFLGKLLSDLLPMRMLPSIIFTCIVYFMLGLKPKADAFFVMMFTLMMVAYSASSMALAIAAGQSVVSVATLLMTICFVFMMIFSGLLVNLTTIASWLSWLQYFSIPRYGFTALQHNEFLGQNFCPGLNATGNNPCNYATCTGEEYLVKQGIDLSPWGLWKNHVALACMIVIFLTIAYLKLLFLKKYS
Put plainly: Inhibition of BCRP (unknown origin).

Series [5] has as its system MDCK. Kind of series: Cytotoxicity against MDCK cells expressing MDR1 assessed as inhibition of cell proliferation at 0.1 uM after 48 hrs by MTT assay. The format is ADME, cell-based, Canis lupus familiaris. As to conditions: dog. A digest of the protocol:
(§2)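 MTT growth assay. 30000 cells/well seeded on day 1; drugs added on day 2 over 0.1–100 μM, with solvent (ethanol, DMSO) controls. After 24 or 48 h, MTT 0.5 mg/mL for 3 h at 37 °C. Formazan dissolved in DMSO, absorbance read at 570 and 630 nm.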
(Formazan colour is commonly taken as a measure of viable cells.)

Series [6] concerns MDCK. Put plainly: Cytotoxicity against MDCK cells expressing MDR1 assessed as inhibition of cell proliferation at 1 uM after 24 hrs by MTT assay. Format: ADME, cell-based, Canis lupus familiaris. As to conditions: dog. A digest of the protocol:
as §2

For another series, the system named is MCF7. Kind of series: Cytotoxicity against human MCF7 cells assessed as inhibition of cell proliferation at 0.1 uM after 24 hrs by MTT assay. Format: cell-based. As to conditions: mcf7, 24 h. A digest of the protocol:
as §2

Consider 14 compounds from ChEMBL document CHEMBL4425124, “Structure-Activity Relationship Studies on Tetrahydroisoquinoline Derivatives: [4'-(6,7-Dimethoxy-3,4-dihydro-1H-isoquinolin-2-ylmethyl)biphenyl-4-ol] (MC70) Conjugated through Flexible Alkyl Chains with Furazan Moieties Gives Rise to Potent and Selective Ligands of P-glycoprotein” (J Med Chem, 2016).

Chain of Multidrug resistance-associated protein 1 (P33527 whole entry): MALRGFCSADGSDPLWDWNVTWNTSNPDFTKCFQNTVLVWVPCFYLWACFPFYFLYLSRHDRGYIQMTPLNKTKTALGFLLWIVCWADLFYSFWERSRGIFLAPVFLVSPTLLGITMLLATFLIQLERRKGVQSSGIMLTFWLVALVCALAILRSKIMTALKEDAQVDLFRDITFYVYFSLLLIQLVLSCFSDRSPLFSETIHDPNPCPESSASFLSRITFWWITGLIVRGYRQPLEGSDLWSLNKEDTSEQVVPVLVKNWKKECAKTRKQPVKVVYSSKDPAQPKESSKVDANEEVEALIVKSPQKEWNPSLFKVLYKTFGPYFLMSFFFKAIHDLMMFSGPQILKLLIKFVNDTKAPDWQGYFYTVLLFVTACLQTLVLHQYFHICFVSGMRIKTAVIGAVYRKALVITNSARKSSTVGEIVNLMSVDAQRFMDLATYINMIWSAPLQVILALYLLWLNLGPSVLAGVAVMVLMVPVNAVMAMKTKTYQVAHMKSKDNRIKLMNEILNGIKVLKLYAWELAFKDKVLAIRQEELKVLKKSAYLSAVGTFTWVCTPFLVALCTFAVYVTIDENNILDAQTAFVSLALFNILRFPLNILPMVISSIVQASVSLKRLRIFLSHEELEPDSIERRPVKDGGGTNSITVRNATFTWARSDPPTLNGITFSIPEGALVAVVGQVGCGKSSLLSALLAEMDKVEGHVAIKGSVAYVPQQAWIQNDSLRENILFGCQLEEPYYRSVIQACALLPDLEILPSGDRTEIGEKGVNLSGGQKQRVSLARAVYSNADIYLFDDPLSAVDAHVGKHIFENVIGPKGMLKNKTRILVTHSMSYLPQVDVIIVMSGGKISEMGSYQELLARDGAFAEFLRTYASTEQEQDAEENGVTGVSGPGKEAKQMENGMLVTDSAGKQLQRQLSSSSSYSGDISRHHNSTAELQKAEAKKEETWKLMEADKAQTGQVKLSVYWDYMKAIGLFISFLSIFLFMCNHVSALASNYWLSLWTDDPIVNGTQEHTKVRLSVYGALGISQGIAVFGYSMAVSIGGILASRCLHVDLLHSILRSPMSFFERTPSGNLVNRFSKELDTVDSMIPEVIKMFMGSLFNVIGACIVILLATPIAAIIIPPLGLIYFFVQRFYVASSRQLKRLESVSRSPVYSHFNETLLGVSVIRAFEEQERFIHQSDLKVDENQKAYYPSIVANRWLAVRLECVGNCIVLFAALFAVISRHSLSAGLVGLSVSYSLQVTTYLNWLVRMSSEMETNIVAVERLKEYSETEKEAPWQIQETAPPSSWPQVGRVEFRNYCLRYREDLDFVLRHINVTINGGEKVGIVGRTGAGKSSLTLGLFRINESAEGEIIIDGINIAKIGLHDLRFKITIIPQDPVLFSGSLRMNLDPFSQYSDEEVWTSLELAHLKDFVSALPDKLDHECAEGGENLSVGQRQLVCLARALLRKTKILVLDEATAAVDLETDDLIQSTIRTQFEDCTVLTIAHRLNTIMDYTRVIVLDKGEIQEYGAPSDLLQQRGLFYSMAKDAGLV
T1 sequence (P08183 whole entry): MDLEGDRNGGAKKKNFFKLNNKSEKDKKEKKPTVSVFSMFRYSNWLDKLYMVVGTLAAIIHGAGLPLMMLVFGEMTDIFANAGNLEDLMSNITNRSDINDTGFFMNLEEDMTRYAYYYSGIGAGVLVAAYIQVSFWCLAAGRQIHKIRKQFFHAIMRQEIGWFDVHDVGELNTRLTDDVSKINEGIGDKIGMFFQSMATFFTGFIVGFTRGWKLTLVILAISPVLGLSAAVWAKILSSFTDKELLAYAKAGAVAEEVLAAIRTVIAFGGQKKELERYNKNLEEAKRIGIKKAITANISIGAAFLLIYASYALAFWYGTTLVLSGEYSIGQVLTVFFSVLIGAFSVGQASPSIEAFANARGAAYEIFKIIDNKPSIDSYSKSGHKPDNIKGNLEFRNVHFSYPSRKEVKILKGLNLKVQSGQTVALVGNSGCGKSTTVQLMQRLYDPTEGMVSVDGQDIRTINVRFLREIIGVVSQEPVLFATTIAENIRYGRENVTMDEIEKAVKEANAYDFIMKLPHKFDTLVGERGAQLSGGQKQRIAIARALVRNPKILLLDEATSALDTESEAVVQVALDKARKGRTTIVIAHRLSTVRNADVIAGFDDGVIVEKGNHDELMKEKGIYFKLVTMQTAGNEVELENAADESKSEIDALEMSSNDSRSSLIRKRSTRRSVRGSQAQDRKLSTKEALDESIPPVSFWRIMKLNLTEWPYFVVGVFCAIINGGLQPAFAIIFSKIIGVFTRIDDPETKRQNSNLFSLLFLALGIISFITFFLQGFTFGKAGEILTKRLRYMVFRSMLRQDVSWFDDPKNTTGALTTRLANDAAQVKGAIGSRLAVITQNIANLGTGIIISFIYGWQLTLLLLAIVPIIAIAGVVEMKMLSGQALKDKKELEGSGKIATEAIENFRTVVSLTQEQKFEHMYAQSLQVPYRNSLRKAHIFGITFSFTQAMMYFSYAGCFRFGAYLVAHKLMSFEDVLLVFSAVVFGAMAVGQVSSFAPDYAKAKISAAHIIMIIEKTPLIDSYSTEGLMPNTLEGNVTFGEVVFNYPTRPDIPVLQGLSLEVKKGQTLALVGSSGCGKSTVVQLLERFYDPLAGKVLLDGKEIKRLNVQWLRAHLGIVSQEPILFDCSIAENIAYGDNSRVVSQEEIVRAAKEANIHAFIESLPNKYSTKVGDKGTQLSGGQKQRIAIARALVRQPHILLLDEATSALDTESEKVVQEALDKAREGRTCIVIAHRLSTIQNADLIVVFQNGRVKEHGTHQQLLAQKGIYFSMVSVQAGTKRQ
Chain of P-gp (ABCB1) (P08183 whole entry): as above

Broadly, the EC50 is the concentration at which the effect is half-maximal. In general, efflux ratio refers to a quotient of directional permeabilities that is used to spot active efflux. For `COc1cc2c(cc1OC)CN(Cc1ccc(-c3ccc(OCCOc4nonc4OCc4ccccc4)cc3)cc1)CC2`, in series [1], the EC50 is 290 nM. In addition, the efflux ratio at 2 h, 100 µM on P-gp (ABCB1) is 4.9. Besides, in series [2], the “inhibition (INH)” value is reported as “Not Active”. Further, in series [3], the Activity entry is on record as “Not Active”.

Consider `COc1cc2c(cc1OC)CN(Cc1ccc(-c3ccc(OCCOc4nonc4[S+]([O-])c4ccccc4)cc3)cc1)CC2` (configuration not stated), for which the EC50 in series [4] was greater than 100000 nM; in series [1] it was 0.9 nM. Besides, the Activity result is on record as “Toxic” in the series on MDCK [5], “Non-Toxic” in the series on MDCK [6], “Not Active” in series [3] and “Toxic” in the series with MCF7. Further, the efflux ratio at 2 h, 100 µM on P-gp (ABCB1) turned out to be 4.6. Further, the “inhibition (INH)” value in series [2] is recorded as “Not Active”.

As for `COc1cc2c(cc1OC)CN(Cc1ccc(-c3ccc(OCCCCOc4nonc4OC)cc3)cc1)CC2`, the concentration for a half-maximal effect (EC50) in series [1] is 290 nM. The efflux ratio at 2 h, 100 µM at P-gp (ABCB1) worked out at 3. For the same compound, in series [2], the “inhibition (INH)” value is “Not Active”. For the same compound, the Activity entry in series [3] is “Not Active”.

Regarding `COc1cc2c(cc1OC)CN(Cc1ccc(-c3ccc(OCCCOc4nonc4C#N)cc3)cc1)CC2`, the EC50 in series [1] is 1050 nM. Besides, on P-gp (ABCB1), the efflux ratio at 2 h, 100 µM amounted to 4.9. The “inhibition (INH)” value in series [2] was “Not Active”. In series [3], the Activity entry is “Not Active”.

`COc1cc2c(cc1OC)CN(Cc1ccc(-c3ccc(OCCCOc4nonc4OC)cc3)cc1)CC2`: in series [1], the EC50 was 54 nM. Moreover, the efflux ratio at 2 h, 100 µM on P-gp (ABCB1) is 3.2. Also, the “inhibition (INH)” value in series [2] is “Not Active”. Besides, the Activity entry in series [3] was “Not Active”.

Regarding `COc1cc2c(cc1OC)CN(Cc1ccc(-c3ccc(OCCOc4nonc4OC)cc3)cc1)CC2`, the EC50 in series [4] is greater than 100000 nM; in series [1], 0.6 nM. Also, the Activity entry in the series with MDCK [5] is given as “Toxic”; in the series with MDCK [6] it was “Non-Toxic”; in series [3], “Active”; with MCF7, “Toxic”. On P-gp (ABCB1), the efflux ratio at 2 h, 100 µM came to 3.2. Besides, the “inhibition (INH)” value in series [2] is reported as “Not Active”.

On to `COc1cc2c(cc1OC)CN(Cc1ccc(-c3ccc(OCCCOc4nonc4Oc4ccccc4)cc3)cc1)CC2`, for which the concentration giving a half-maximal response (EC50) in series [1] is 1180 nM. In addition, the efflux ratio at 2 h, 100 µM at P-gp (ABCB1) was 3.8. Further, in series [2], the “inhibition (INH)” value is on record as “Not Active”. The Activity entry in series [3] is listed as “Not Active”.

For `COc1cc2c(cc1OC)CN(Cc1ccc(-c3ccc(OCCOc4nonc4C#N)cc3)cc1)CC2`, in series [1], the EC50 is 1200 nM. Also, the efflux ratio at 2 h, 100 µM on P-gp (ABCB1) is 4.7. For the same compound, in series [2], the “inhibition (INH)” value is recorded as “Not Active”. Besides, the Activity entry in series [3] is “Not Active”.

As for `COc1cc2c(cc1OC)CN(Cc1ccc(-c3ccc(OCCCOc4nonc4S(=O)(=O)c4ccccc4)cc3)cc1)CC2`, in series [1], the half-maximal effective concentration (EC50) is 380 nM. In addition, the efflux ratio at 2 h, 100 µM on P-gp (ABCB1) came out at 2.5. Moreover, the “inhibition (INH)” value in series [2] is “Not Active”. Besides, the Activity entry in series [3] is listed as “Not Active”.

In the case of `COc1cc2c(cc1OC)CN(Cc1ccc(-c3ccc(OCCCOc4nonc4OCc4ccccc4)cc3)cc1)CC2`, the values for the EC50 in series [4] and in series [1] were greater than 100000 nM and 0.97 nM, respectively. The Activity entry was “Toxic” in the series on MDCK [5], “Non-Toxic” in the series on MDCK [6], “Not Active” in series [3] and “Toxic” in the series on MCF7. For the same compound, the efflux ratio at 2 h, 100 µM at P-gp (ABCB1) came to 3. The “inhibition (INH)” value in series [2] is reported as “Not Active”.

Take `COc1cc2c(cc1OC)CN(Cc1ccc(-c3ccc(OCCCOc4nonc4-c4ccccc4)cc3)cc1)CC2`: the half-maximal effective concentration (EC50) in series [1] is 3300 nM. On P-gp (ABCB1), the efflux ratio at 2 h, 100 µM was determined as 20. For the same compound, the “inhibition (INH)” value in series [2] is reported as “Not Active”. Also, the Activity result in series [3] is listed as “Not Active”.

Consider `COc1cc2c(cc1OC)CN(Cc1ccc(-c3ccc(OCCCOc4nonc4Sc4ccccc4)cc3)cc1)CC2`, for which, in series [1], the EC50 is 1170 nM. At P-gp (ABCB1), the efflux ratio at 2 h, 100 µM turned out to be 4.7. Moreover, the “inhibition (INH)” value in series [2] is on record as “Not Active”. Besides, the Activity result in series [3] was “Not Active”.

Consider `COc1cc2c(cc1OC)CN(Cc1ccc(-c3ccc(OCCCOc4nonc4[S+]([O-])c4ccccc4)cc3)cc1)CC2` (configuration not stated), for which the 50% effective concentration (EC50) in series [4] is greater than 100000 nM; in series [1] it was 1.3 nM. The Activity entry in the series with MDCK [5] is listed as “Toxic”; with MDCK [6] it was “Non-Toxic”; in series [3] it was “Not Active”; with MCF7, “Toxic”. The efflux ratio at 2 h, 100 µM on P-gp (ABCB1) came out at 2.6. Also, the “inhibition (INH)” value in series [2] is “Not Active”.

Take `COc1cc2c(cc1OC)CN(Cc1ccc(-c3ccc(OCCCOc4nonc4C)cc3)cc1)CC2`: the EC50 in series [1] is 350 nM. For the same compound, at P-gp (ABCB1), the efflux ratio at 2 h, 100 µM worked out at 4. Also, the “inhibition (INH)” value in series [2] is “Not Active”. In addition, in series [3], the Activity entry is given as “Not Active”.
